The subject of one data set is S. mansoni adult worms. The following applies: read-out: EC50 for S. mansoni adult worms; cited from earlier work.
A further data set relates to Caenorhabditis elegans. Briefly: Lethal toxicity assay in C. elegans. It counts as in vivo. To be noted: L4-stage larvae, Bristol N2 strain, 24 h, 21 °C. The gist of the method: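 C. elegans Bristol N2 was grown on NGM plates seeded with E. coli OP50. Synchronized L4 larvae, 60/well in M9 medium, were exposed to test compound starting at 1,000 µM, with ivermectin reference and 1% DMSO negative control. Viability was scored by movement after 24 h at 21 °C. Triplicate; LD50 from sigmoidal dose-response curves.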

Data set [1] relates to Angiostrongylus cantonensis L1 larvae. As to the kind of experiment: In vitro assay with A. cantonensis L1 larvae. Format: cell-based. The following applies: for activity against A. cantonensis: L1 larvae, concentrations starting from 50 µM, 24 h. In outline:
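A. cantonensis (NPDN-AC strain, cycled through B. glabrata and Wistar rats) L1 larvae were recovered from rat feces by the Rugai technique and washed in RPMI 1640 with antibiotics. About 100 larvae/well were exposed to test compound starting at 50 µM at 21 °C, with drug-free medium, metal salt and 1% DMSO controls. Viability was checked microscopically at 0 and 24 h; efficacy meant ≥60% larvae immobile.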

For data set [2], the system named is Schistosoma mansoni adult worms. As to the kind of experiment: In vitro assay with adult S. mansoni. Format: cell-based. To be noted: concentrations starting from 50 µM, up to 72 h. The gist of the method: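 S. mansoni (Belo Horizonte strain) adults were perfused from the hepatic portal vein of Swiss mice 49 days post-infection. One worm pair/well in RPMI 1640 with 10% FBS, penicillin and streptomycin; test compound starting at 50 µM, with praziquantel, metal salts and 1% DMSO controls; 37 °C, 5% CO₂, up to 72 h. Viability by inverted microscope at 0, 24, 48 and 72 h; death meant no movement ≥1 min after gentle stimulation. Triplicate; EC50 by sigmoidal fit.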

Broadly, the EC50 is the concentration needed to bring the measured effect to its halfway point.

Regarding 2-oxopopulifolic acid methyl ester, the EC50 with S. mansoni adult worms was 50 µM.

For `CC1=CC(=O)CC2[C@]1(C)CC[C@@H](C)[C@]2(C)CCC(C)CC(=O)O` (some centres unmarked) [2-oxopopulifolic acid], in the data set with S. mansoni adult worms, the EC50 is 50 µM.

Take `O=C1C(=O)c2cccnc2-c2ncccc21.O=C1C(=O)c2cccnc2-c2ncccc21.[Ag+].[O-][Cl+3]([O-])([O-])[O-]` [Ag-phendione, [Ag(phendione)2](ClO4)]: the “C. elegans LD50” value in the data set on Caenorhabditis elegans is recorded as 167 µM.

For `O=[N+]([O-])[O-].[Ag+]` [AgNO₃], in data set [1], the “activity against A. cantonensis” value is “no activity”. The antischistosomal activity entry in data set [2] is on record as “no antischistosomal activity”.

As to `O.O.O.O.O.O.O.O.O=C1C(=O)c2cccnc2-c2ncccc21.O=C1C(=O)c2cccnc2-c2ncccc21.O=C1C(=O)c2cccnc2-c2ncccc21.[Cu+2].[O-][Cl+3]([O-])([O-])[O-].[O-][Cl+3]([O-])([O-])[O-]` [Cu-phendione, [Cu(phendione)3](ClO4)2·8H2O], in the data set on Caenorhabditis elegans, the “C. elegans LD50” value was determined as 280 µM.

Consider `O.O.O.O.O.O=S(=O)([O-])[O-].[Cu+2]` [CuSO₄·5 H₂O], for which the “activity against A. cantonensis” value in data set [1] is given as “no activity”. In addition, the antischistosomal activity result in data set [2] is “no antischistosomal activity”.

As to `O=C1C(=O)c2cccnc2-c2ncccc21` [Phendione, 1,10-phenanthroline-5,6-dione], the “C. elegans LD50” value in the data set with Caenorhabditis elegans was 719 µM. Also, the “larval motility compared to the control group” value in data set [1] (A. cantonensis L1 larvae) is recorded as “significantly reduced”.

As for `Cc1ccc(C(C)C)cc1O` [carvacrol], the EC50 with S. mansoni adult worms was 56.8 µM.

With `CC(=O)Oc1cc(C(C)C)ccc1C` [carvacryl acetate], the EC50 with S. mansoni adult worms was 42.2 µM.

Regarding `C=C1C(=O)O[C@@H]2/C=C(\CO)CC/C=C(\C)C[C@H](OC(=O)C(=C)[C@@H](O)CO)[C@@H]12` [cnicin], in the data set with S. mansoni adult worms, the EC50 was 50 µM.

With `O=c1c(O)c(-c2ccc(O)cc2)oc2cc(O)cc(O)c12` [kaempferol], the EC50 with S. mansoni adult worms is 81.8 µM.

As for `C/C=C/c1cc(OC)c2c(c1)[C@H](C)[C@@H](c1ccc(O)c(OC)c1)O2` [licarin A], the EC50 with S. mansoni adult worms is 30 µM.

Regarding `C=CC(C)(C)c1cc(/C=C/C(=O)c2ccc(O)cc2)c(OC)cc1O` [licochalcone A], the EC50 in the data set on S. mansoni adult worms is 50 µM.

Regarding Ivermectin, the “C. elegans LD50” value with Caenorhabditis elegans was 4.1 µM.
